Measured values taken from ChEMBL document CHEMBL5653631, “A Potent and Selective ULK1 Inhibitor Suppresses Autophagy and Sensitizes Cancer Cells to Nutrient Stress” (iScience, 2018).

Tests used:
[1] = target: T1, Inhibitor of nuclear factor kappa-B kinase subunit alpha (Homo sapiens) (UniProt O15111); assay: Inhibition of human recombinant IKKa at 500 nM in presence of ATP by radiometric assay relative to control
T1 sequence (whole entry): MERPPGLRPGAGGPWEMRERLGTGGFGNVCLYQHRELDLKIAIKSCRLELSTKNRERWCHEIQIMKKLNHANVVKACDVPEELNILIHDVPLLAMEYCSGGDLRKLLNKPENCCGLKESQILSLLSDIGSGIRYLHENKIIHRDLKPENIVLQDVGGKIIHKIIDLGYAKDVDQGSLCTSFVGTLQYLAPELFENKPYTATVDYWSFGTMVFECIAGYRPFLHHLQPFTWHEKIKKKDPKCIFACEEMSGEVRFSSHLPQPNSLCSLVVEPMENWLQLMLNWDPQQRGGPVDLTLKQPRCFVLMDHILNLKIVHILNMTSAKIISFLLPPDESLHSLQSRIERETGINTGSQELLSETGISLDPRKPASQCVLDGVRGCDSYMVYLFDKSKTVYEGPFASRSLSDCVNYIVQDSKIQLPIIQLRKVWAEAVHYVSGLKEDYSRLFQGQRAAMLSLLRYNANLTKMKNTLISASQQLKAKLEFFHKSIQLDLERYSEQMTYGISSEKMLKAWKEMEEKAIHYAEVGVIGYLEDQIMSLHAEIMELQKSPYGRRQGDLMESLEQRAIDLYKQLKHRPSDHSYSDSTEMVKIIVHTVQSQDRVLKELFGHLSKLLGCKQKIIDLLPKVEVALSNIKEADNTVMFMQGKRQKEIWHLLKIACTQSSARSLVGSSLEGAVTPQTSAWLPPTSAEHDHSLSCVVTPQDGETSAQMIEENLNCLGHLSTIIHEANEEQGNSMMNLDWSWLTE

[2] = target: Protein-tyrosine kinase 2-beta (Homo sapiens) (UniProt Q14289); assay: Inhibition of human recombinant PYK2 at 500 nM related to control ULK1
Chain of Protein-tyrosine kinase 2-beta (Homo sapiens) (Q14289 whole entry, looked up): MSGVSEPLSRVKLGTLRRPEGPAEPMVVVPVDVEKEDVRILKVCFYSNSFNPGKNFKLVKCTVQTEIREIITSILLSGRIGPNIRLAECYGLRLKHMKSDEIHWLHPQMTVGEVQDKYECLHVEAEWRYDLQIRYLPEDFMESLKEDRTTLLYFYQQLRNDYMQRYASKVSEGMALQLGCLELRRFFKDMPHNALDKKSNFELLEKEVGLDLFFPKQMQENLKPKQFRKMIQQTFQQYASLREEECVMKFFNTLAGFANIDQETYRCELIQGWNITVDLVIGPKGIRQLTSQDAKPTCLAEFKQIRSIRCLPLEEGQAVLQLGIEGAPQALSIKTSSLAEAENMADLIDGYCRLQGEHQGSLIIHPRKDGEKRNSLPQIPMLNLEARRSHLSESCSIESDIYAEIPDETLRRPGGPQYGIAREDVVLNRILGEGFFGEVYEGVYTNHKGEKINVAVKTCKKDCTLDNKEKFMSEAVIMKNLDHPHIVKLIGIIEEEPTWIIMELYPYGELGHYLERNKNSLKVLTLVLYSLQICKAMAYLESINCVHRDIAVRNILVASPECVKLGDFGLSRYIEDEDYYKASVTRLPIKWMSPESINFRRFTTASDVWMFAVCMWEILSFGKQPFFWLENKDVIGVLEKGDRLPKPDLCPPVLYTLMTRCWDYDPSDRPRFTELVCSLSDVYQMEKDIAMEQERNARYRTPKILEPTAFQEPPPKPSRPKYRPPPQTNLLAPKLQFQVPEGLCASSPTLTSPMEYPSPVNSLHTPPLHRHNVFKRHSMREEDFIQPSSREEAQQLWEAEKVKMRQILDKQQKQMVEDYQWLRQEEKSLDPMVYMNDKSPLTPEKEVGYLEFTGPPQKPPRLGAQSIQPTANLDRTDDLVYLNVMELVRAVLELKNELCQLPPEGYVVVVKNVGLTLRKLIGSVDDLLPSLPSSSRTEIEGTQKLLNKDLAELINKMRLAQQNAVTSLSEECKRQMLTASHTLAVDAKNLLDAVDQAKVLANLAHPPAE

[3] = target: High affinity nerve growth factor receptor (Homo sapiens) (UniProt P04629); assay: Inhibition of human recombinant TRKA at 500 nM in presence of ATP by radiometric assay relative to control
[4] = target: T2, Serine/threonine-protein kinase Nek11 (Homo sapiens) (UniProt Q8NG66); assay: Inhibition of human recombinant NEK11 at 15 nM related to control ULK1
T2 sequence (whole entry): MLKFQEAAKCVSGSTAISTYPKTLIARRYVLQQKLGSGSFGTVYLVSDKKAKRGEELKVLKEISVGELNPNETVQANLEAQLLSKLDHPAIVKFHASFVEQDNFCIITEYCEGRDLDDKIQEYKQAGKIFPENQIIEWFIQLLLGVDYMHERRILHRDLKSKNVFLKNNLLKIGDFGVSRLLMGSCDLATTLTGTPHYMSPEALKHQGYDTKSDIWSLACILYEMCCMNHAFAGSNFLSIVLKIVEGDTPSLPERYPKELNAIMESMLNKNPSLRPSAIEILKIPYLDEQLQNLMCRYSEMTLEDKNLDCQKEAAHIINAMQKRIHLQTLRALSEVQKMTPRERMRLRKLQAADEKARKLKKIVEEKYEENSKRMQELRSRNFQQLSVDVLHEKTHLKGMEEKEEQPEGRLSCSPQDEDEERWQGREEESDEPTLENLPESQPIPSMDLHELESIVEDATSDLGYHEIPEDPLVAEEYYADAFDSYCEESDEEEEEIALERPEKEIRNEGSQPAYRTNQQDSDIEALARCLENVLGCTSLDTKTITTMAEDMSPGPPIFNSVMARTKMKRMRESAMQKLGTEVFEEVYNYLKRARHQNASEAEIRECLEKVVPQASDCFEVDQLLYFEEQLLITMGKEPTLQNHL

[5] = target: Mitogen-activated protein kinase kinase kinase kinase 1 (Homo sapiens) (UniProt Q92918); assay: Inhibition of human recombinant HPK1 at 15 nM related to control ULK1
Chain of Mitogen-activated protein kinase kinase kinase kinase 1 (Homo sapiens) (Q92918 whole entry, looked up): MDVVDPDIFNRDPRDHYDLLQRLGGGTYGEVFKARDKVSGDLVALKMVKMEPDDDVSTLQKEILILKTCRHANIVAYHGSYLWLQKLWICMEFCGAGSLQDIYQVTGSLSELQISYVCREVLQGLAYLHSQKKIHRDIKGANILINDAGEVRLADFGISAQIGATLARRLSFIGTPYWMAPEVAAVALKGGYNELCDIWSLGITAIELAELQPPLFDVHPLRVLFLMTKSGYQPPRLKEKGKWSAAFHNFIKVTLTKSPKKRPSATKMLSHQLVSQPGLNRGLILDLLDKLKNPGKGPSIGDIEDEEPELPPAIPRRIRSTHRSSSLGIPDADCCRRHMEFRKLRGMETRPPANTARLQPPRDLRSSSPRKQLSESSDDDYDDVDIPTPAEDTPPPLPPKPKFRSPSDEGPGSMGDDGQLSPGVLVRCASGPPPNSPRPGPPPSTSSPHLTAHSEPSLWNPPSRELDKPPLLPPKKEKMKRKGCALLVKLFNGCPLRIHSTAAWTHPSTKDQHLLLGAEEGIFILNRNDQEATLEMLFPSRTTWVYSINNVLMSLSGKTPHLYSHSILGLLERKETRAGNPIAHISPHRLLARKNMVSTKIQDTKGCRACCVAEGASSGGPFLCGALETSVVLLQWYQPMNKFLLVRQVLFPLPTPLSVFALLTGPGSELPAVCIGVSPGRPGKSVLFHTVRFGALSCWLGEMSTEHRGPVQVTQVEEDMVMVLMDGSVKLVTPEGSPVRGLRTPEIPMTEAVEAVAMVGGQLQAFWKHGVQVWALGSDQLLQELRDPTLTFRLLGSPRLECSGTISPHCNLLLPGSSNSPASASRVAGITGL

[6] = target: T3, Serine/threonine-protein kinase BRSK2 (Homo sapiens) (UniProt Q8IWQ3); assay: Inhibition of human recombinant BRSK2 at 15 nM in presence of ATP by radiometric assay relative to control
T3 sequence (whole entry): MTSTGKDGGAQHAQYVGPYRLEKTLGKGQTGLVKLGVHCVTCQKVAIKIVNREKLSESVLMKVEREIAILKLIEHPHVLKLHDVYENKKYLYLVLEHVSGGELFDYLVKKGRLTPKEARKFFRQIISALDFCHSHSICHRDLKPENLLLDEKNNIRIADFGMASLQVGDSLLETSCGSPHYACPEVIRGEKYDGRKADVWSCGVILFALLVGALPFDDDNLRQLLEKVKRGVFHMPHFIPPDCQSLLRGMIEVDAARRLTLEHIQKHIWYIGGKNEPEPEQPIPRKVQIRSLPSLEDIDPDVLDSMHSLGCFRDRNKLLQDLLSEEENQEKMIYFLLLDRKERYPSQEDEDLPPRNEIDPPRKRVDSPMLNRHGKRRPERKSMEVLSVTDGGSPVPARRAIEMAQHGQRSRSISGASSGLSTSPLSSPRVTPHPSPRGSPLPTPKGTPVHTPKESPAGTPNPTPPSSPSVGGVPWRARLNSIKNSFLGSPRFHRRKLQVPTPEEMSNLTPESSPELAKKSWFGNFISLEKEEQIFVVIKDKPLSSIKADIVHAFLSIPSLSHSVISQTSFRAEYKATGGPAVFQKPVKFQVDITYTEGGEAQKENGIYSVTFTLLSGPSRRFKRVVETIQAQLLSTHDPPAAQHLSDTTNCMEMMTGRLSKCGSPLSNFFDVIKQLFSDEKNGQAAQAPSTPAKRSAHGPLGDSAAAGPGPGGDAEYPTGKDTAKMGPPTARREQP
How it was run: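 Recombinant human kinase panel (327 kinases) run as radiometric activity assays, each kinase in duplicate at one compound concentration. Activity remaining expressed relative to vehicle control; percent inhibition taken as 100% minus % activity remaining.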

[7] = target: Serine/threonine-protein kinase mTOR (Homo sapiens) (UniProt P42345); assay: Inhibition of human recombinant FRAP at 15 nM related to control ULK1
[8] = target: Mitogen-activated protein kinase kinase kinase 10 (Homo sapiens) (UniProt Q02779); assay: Inhibition of human recombinant MLK2 at 40 nM related to control ULK1
Chain of Mitogen-activated protein kinase kinase kinase 10 (Homo sapiens) (Q02779 whole entry, looked up): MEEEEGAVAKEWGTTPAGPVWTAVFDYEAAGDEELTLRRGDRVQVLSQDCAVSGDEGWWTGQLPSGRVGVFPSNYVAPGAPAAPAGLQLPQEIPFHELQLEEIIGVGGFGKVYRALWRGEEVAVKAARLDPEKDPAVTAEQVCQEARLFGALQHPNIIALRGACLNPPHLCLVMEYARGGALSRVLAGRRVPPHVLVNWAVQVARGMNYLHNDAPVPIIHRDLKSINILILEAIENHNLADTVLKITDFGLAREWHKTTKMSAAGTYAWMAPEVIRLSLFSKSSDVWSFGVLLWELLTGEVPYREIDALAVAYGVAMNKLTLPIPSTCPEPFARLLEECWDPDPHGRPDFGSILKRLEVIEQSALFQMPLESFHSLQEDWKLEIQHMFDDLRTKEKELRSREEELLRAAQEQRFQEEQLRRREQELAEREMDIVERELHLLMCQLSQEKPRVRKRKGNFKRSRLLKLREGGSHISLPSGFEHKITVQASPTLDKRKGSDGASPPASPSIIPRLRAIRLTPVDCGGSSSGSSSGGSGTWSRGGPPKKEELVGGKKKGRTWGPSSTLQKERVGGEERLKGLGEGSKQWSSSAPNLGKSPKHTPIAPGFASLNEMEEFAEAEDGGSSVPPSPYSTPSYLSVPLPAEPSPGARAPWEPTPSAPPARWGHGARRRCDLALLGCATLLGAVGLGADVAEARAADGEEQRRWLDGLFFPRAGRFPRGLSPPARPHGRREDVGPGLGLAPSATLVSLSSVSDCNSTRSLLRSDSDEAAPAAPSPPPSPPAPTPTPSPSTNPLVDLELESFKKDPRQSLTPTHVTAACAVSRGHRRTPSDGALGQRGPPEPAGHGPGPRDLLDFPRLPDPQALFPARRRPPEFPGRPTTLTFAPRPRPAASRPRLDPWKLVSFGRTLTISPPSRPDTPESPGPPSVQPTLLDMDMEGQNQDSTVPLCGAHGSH

[9] = target: Tyrosine-protein kinase Lck (Homo sapiens) (UniProt P06239); assay: Inhibition of human recombinant LCK at 40 nM in presence of ATP by radiometric assay relative to control
Chain of Tyrosine-protein kinase Lck (Homo sapiens) (P06239 2-509 limits assumed): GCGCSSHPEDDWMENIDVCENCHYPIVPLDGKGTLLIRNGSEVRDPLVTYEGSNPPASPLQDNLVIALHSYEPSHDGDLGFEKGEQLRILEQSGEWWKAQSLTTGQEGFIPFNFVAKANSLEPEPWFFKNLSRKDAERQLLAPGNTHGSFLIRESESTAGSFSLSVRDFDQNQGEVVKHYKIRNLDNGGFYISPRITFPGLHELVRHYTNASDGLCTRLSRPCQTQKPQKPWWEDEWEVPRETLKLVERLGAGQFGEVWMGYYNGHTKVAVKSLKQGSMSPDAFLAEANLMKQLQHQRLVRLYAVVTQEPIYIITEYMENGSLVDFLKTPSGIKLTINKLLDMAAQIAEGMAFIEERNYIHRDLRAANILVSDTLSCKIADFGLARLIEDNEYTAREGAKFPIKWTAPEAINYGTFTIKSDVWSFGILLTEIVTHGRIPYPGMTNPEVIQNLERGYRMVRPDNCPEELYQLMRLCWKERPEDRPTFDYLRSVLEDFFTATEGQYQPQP

[10] = target: Tyrosine-protein kinase CSK (Homo sapiens) (UniProt P41240); assay: Inhibition of human recombinant CSK at 40 nM in presence of ATP by radiometric assay relative to control
Chain of Tyrosine-protein kinase CSK (Homo sapiens) (P41240 2-450 limits assumed): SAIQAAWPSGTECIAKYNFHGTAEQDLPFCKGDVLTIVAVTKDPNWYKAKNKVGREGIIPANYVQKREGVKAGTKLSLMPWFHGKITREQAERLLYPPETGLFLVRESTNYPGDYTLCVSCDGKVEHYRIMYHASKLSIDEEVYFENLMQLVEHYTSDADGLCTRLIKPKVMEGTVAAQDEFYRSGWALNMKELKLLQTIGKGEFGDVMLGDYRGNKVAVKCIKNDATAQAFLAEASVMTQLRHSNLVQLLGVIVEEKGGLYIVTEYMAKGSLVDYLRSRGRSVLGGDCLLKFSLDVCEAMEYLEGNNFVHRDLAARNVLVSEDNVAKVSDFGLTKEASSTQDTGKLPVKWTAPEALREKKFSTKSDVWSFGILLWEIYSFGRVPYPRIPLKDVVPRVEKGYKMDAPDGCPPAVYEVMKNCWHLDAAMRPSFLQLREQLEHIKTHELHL

[11] = target: Proto-oncogene tyrosine-protein kinase receptor Ret (Homo sapiens) (UniProt P07949); assay: Inhibition of human recombinant RET at 40 nM related to control ULK1
Chain of Proto-oncogene tyrosine-protein kinase receptor Ret (Homo sapiens) (P07949 whole entry): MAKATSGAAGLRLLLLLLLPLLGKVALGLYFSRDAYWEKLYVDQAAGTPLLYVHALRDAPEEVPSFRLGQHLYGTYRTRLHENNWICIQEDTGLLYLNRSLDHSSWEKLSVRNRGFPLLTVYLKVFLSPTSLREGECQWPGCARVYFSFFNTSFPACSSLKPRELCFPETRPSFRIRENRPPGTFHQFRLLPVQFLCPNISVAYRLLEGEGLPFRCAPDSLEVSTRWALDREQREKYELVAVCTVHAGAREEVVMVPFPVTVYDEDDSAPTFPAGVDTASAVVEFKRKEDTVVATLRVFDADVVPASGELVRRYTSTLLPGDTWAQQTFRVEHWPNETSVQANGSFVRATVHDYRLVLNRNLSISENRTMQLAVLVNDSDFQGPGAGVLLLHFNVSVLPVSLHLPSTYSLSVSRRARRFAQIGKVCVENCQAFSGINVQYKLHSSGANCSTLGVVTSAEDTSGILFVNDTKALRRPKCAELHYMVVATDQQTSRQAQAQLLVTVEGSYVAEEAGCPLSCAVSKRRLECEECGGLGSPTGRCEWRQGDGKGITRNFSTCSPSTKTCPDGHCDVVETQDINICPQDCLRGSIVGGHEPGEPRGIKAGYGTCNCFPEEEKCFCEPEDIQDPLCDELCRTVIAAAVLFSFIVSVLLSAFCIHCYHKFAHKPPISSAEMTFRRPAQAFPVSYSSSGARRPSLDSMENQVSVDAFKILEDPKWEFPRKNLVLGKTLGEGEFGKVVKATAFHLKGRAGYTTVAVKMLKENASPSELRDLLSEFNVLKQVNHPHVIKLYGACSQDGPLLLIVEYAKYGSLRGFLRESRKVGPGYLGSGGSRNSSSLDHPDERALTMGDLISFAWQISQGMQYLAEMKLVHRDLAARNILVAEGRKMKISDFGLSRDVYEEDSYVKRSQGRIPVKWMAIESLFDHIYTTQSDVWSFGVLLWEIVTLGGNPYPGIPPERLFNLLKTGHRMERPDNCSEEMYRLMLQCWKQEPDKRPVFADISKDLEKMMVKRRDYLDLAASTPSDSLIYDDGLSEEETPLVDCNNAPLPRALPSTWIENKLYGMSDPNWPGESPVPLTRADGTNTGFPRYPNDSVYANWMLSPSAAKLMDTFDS

Structure (SMILES): CNC(=O)c1ccccc1Oc1nc(Nc2cc(OC)c(OC)c(OC)c2)ncc1Br
- inhibition [1]: 2%
- fold change (FC) [2]: 0.72
- inhibition [3]: 52%

Structure (SMILES): CC(C)[C@H](NC(=O)c1cc(-c2cnn3cc(-c4ccc(OCCN5CCCCC5)cc4)cnc23)cs1)C(F)(F)F
- fold change (FC) [4]: 0
- fold change (FC) [5]: 0
- inhibition [6]: 25%
- fold change (FC) [7]: 0

Structure (SMILES): O=C(N[C@@H](C1CC1)C(F)(F)F)c1cc(-c2cnn3cc(-c4ccc(F)cc4)cnc23)cs1
- fold change (FC) [8]: 0
- inhibition [9]: 0%
- inhibition [10]: 0%
- fold change (FC) [11]: 0
